Reference: ChEMBL document CHEMBL2311305, “Antiproliferative potency of novel benzofuran-2-carboxamides on tumour cell lines: cell death mechanisms and determination of crystal structure” (Eur J Med Chem, 2013)
Calls of active or inactive are those of the source. No cut-off for these calls is given here.

Legend:
SK-BR-3 [1] = assay: Induction of apoptosis in human SKBR3 cells assessed as caspase9 activation at 5 uM after 24 to 48 hrs by caspase protease assay; assay type: functional, cell-based
Summary of the method: (§1)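 Compound at 5 µM on SK-BR-3 and 10 µM on SW620. Cells harvested after 24 and 48 h, washed in PBS, lysed 10 min on ice, centrifuged. Lysate diluted to 3 mg/mL protein and mixed with DTT-containing reaction buffer and caspase-3, -8 or -9 substrate. Incubated 90 min at 37 °C in the dark. Absorbance read at 405 nm, duplicates, compared with untreated control.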

SK-BR-3 [2] = assay: Induction of apoptosis in human SKBR3 cells assessed as caspase8 activation at 5 uM after 24 to 48 hrs by caspase protease assay; assay type: functional, cell-based; summary of the method: as §1
SK-BR-3 [3] = assay: Induction of apoptosis in human SKBR3 cells assessed as caspase3 activation at 5 uM after 24 to 48 hrs by caspase protease assay; assay type: functional, cell-based; summary of the method: as §1
SK-BR-3 [4] = assay: Induction of cell cycle arrest in human SKBR3 cells assessed as G2/M phase cells at 10 uM after 48 hrs by PI-staining based flow cytometric analysis (reference value: 11.6 +/- 0.3%); assay type: functional
SK-BR-3 [5] = assay: Induction of cell cycle arrest in human SKBR3 cells assessed as G2/M phase cells at 5 uM after 48 hrs by PI-staining based flow cytometric analysis (reference value: 11.6 +/- 0.3%); assay type: functional
SK-BR-3 [6] = assay: Induction of cell cycle arrest in human SKBR3 cells assessed as S phase cells at 10 uM after 48 hrs by PI-staining based flow cytometric analysis (reference value: 35.2 +/- 1.8%); assay type: functional
SK-BR-3 [7] = assay: Induction of cell cycle arrest in human SKBR3 cells assessed as S phase cells at 5 uM after 48 hrs by PI-staining based flow cytometric analysis (reference value: 35.2 +/- 1.8%); assay type: functional
SK-BR-3 [8] = assay: Induction of cell cycle arrest in human SKBR3 cells assessed as G1 phase cells at 10 uM after 48 hrs by PI-staining based flow cytometric analysis (reference value: 53.3 +/- 1.5%); assay type: functional
SK-BR-3 [9] = assay: Induction of cell cycle arrest in human SKBR3 cells assessed as G1 phase cells at 5 uM after 48 hrs by PI-staining based flow cytometric analysis (reference value: 53.3 +/- 1.5%); assay type: functional
SK-BR-3 [10] = assay: Induction of cell cycle arrest in human SKBR3 cells assessed as subG1 phase cells at 10 uM after 48 hrs by PI-staining based flow cytometric analysis (reference value: 27.5 +/- 0.2%); assay type: functional
SK-BR-3 [11] = assay: Induction of cell cycle arrest in human SKBR3 cells assessed as subG1 phase cells at 5 uM after 48 hrs by PI-staining based flow cytometric analysis (reference value: 27.5 +/- 0.2%); assay type: functional
SK-BR-3 [12] = assay: Induction of cell cycle arrest in human SKBR3 cells assessed as G2/M phase cells at 5 uM after 24 hrs by PI-staining based flow cytometric analysis (reference value: 33.7 +/- 0.3%); assay type: functional
SK-BR-3 [13] = assay: Induction of cell cycle arrest in human SKBR3 cells assessed as G2/M phase cells at 10 uM after 24 hrs by PI-staining based flow cytometric analysis (reference value: 33.7 +/- 0.3%); assay type: functional
SK-BR-3 [14] = assay: Induction of cell cycle arrest in human SKBR3 cells assessed as S phase cells at 10 uM after 24 hrs by PI-staining based flow cytometric analysis (reference value: 26.2 +/- 2.3%); assay type: functional
SK-BR-3 [15] = assay: Induction of cell cycle arrest in human SKBR3 cells assessed as S phase cells at 5 uM after 24 hrs by PI-staining based flow cytometric analysis (reference value: 26.2 +/- 2.3%); assay type: functional
SK-BR-3 [16] = assay: Induction of cell cycle arrest in human SKBR3 cells assessed as G1 phase cells at 10 uM after 24 hrs by PI-staining based flow cytometric analysis (reference value: 40.1 +/- 0.7%); assay type: functional
SK-BR-3 [17] = assay: Induction of cell cycle arrest in human SKBR3 cells assessed as G1 phase cells at 5 uM after 24 hrs by PI-staining based flow cytometric analysis (reference value: 40.1 +/- 0.7%); assay type: functional
SK-BR-3 [18] = assay: Induction of cell cycle arrest in human SKBR3 cells assessed as subG1 phase cells at 10 uM after 24 hrs by PI-staining based flow cytometric analysis (reference value: 25.1 +/- 0.4%); assay type: functional
HeLa = assay: Cytotoxicity against human HeLa cells after 72 hrs by MTT assay; assay type: functional, cell-based; settings: Homo sapiens, HeLa, 72 h
Summary of the method: (§2)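 Cells seeded at 3000-6000 per well on day 0, according to cell line doubling time. Compound added in five 10-fold dilutions, 72-h incubation, then MTT colorimetric read-out. Absorbances converted to percentage growth by NCI formulae. IC50 obtained by linear regression between the concentrations bracketing PG 50; ">100" assigned when no concentration reaches it. Quadruplicate points, three independent experiments.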

SK-BR-3 [19] = assay: Induction of cell cycle arrest in human SKBR3 cells assessed as subG1 phase cells at 5 uM after 24 hrs by PI-staining based flow cytometric analysis (reference value: 25.1 +/- 0.4%); assay type: functional
MIA PaCa-2 = assay: Cytotoxicity against human MIAPaCa2 cells after 72 hrs by MTT assay; assay type: functional, cell-based; settings: Homo sapiens, MIA PaCa-2, 72 h; summary of the method: as §2
WI-38 = assay: Cytotoxicity against human WI38 cells after 72 hrs by MTT assay; assay type: cell-based; settings: Homo sapiens, WI-38, 72 h; summary of the method: as §2
SW-620 [20] = assay: Cytotoxicity against human SW620 cells after 72 hrs by MTT assay; assay type: functional, cell-based; settings: for IC50: Homo sapiens, SW-620, 72 h; summary of the method: as §2
MCF7 = assay: Cytotoxicity against human MCF7 cells after 72 hrs by MTT assay; assay type: functional, cell-based; settings: Homo sapiens, MCF7, 72 h; summary of the method: as §2
SK-BR-3 [21] = assay: Cytotoxicity against human SKBR3 cells after 72 hrs by MTT assay; assay type: functional, cell-based; settings: SK-BR-3, 72 h; summary of the method: as §2
SW-620 [22] = assay: Induction of mitotic catastrophe in human SW620 cells assessed as accumulation of G2/M phase cells at 5 to 10 uM after 24 to 48 hrs by PI-staining based flow cytometric analysis relative to control; assay type: functional, cell-based
SW-620 [23] = assay: Induction of apoptosis in human SW620 cells assessed as caspase9 activation at 10 uM after 24 to 48 hrs by caspase protease assay; assay type: functional, cell-based; summary of the method: as §1
SW-620 [24] = assay: Induction of apoptosis in human SW620 cells assessed as caspase8 activation at 10 uM after 24 to 48 hrs by caspase protease assay; assay type: functional, cell-based; summary of the method: as §1
SW-620 [25] = assay: Induction of apoptosis in human SW620 cells assessed as caspase3 activation at 10 uM after 24 to 48 hrs by caspase protease assay; assay type: functional, cell-based; summary of the method: as §1
SW-620 [26] = assay: Induction of cell cycle arrest in human SW620 cells assessed as G2/M phase cells at 10 uM after 48 hrs by PI-staining based flow cytometric analysis (reference value: 8.9 +/- 0.4%); assay type: functional
SW-620 [27] = assay: Induction of cell cycle arrest in human SW620 cells assessed as S phase cells at 10 uM after 48 hrs by PI-staining based flow cytometric analysis (reference value: 39.9 +/- 0.5%); assay type: functional
SW-620 [28] = assay: Induction of cell cycle arrest in human SW620 cells assessed as G2/M phase cells at 5 uM after 48 hrs by PI-staining based flow cytometric analysis (reference value: 8.9 +/- 0.4%); assay type: functional
SW-620 [29] = assay: Induction of cell cycle arrest in human SW620 cells assessed as S phase cells at 5 uM after 48 hrs by PI-staining based flow cytometric analysis (reference value: 39.9 +/- 0.5%); assay type: functional
SW-620 [30] = assay: Induction of cell cycle arrest in human SW620 cells assessed as G1 phase cells at 5 uM after 48 hrs by PI-staining based flow cytometric analysis (reference value: 51.1 +/- 2.5%); assay type: functional
SW-620 [31] = assay: Induction of cell cycle arrest in human SW620 cells assessed as G1 phase cells at 10 uM after 48 hrs by PI-staining based flow cytometric analysis (reference value: 51.1 +/- 2.5%); assay type: functional
SW-620 [32] = assay: Induction of cell cycle arrest in human SW620 cells assessed as subG1 phase cells at 10 uM after 48 hrs by PI-staining based flow cytometric analysis (reference value: 8.5 +/- 2.1%); assay type: functional
SW-620 [33] = assay: Induction of cell cycle arrest in human SW620 cells assessed as subG1 phase cells at 5 uM after 48 hrs by PI-staining based flow cytometric analysis (reference value: 8.5 +/- 2.1%); assay type: functional
SW-620 [34] = assay: Induction of cell cycle arrest in human SW620 cells assessed as G2/M phase cells at 10 uM after 24 hrs by PI-staining based flow cytometric analysis (reference value: 12.6 +/- 1%); assay type: functional
SW-620 [35] = assay: Induction of cell cycle arrest in human SW620 cells assessed as G2/M phase cells at 5 uM after 24 hrs by PI-staining based flow cytometric analysis (reference value: 12.6 +/- 1%); assay type: functional
SW-620 [36] = assay: Induction of cell cycle arrest in human SW620 cells assessed as S phase cells at 10 uM after 24 hrs by PI-staining based flow cytometric analysis (reference value: 41.1 +/- 0.8%); assay type: functional
SW-620 [37] = assay: Induction of cell cycle arrest in human SW620 cells assessed as S phase cells at 5 uM after 24 hrs by PI-staining based flow cytometric analysis (reference value: 41.1 +/- 0.8%); assay type: functional
SW-620 [38] = assay: Induction of cell cycle arrest in human SW620 cells assessed as G1 phase cells at 10 uM after 24 hrs by PI-staining based flow cytometric analysis (reference value: 46.3 +/- 1.8%); assay type: functional
SW-620 [39] = assay: Induction of cell cycle arrest in human SW620 cells assessed as G1 phase cells at 5 uM after 24 hrs by PI-staining based flow cytometric analysis (reference value: 46.3 +/- 1.8%); assay type: functional
SW-620 [40] = assay: Induction of cell cycle arrest in human SW620 cells assessed as subG1 phase cells at 10 uM after 24 hrs by PI-staining based flow cytometric analysis (reference value: 6.9 +/- 2.1%); assay type: functional
SW-620 [41] = assay: Induction of cell cycle arrest in human SW620 cells assessed as subG1 phase cells at 5 uM after 24 hrs by PI-staining based flow cytometric analysis (reference value: 6.9 +/- 2.1%); assay type: functional

Cl.O=C(Nc1nc2ccc(C3=NCCN3)cc2[nH]1)c1cc2ccccc2o1
Activity (SK-BR-3 [1]): Active | Activity (SK-BR-3 [2]): Active | Activity (SK-BR-3 [3]): Active | Activity (SK-BR-3 [4]): 15.9% | Activity (SK-BR-3 [5]): 9.7% | Activity (SK-BR-3 [6]): 31.3% | Activity (SK-BR-3 [7]): 68.5% | Activity (SK-BR-3 [8]): 52.8% | Activity (SK-BR-3 [9]): 21.8% | Activity (SK-BR-3 [10]): 36.3% | Activity (SK-BR-3 [11]): 38.1% | Activity (SK-BR-3 [12]): 10% | Activity (SK-BR-3 [13]): 6.4% | Activity (SK-BR-3 [14]): 23.6% | Activity (SK-BR-3 [15]): 31.5% | Activity (SK-BR-3 [16]): 70% | Activity (SK-BR-3 [17]): 58.5% | Activity (SK-BR-3 [18]): 31.5% | IC50 (HeLa): 68.5 µM | Activity (SK-BR-3 [19]): 33.1% | IC50 (MIA PaCa-2): 91.2 µM | IC50 (WI-38): > 100 µM | IC50 (SW-620 [20]): 74.9 µM | IC50 (MCF7): 7 µM | IC50 (SK-BR-3 [21]): 3.83 µM

Cl.O=C(Nc1ccc(C2=NCCN2)cc1)c1cc2ccccc2o1
Activity (SW-620 [22]): Active | Activity (SW-620 [23]): inactive | Activity (SW-620 [24]): inactive | Activity (SW-620 [25]): inactive | Activity (SW-620 [26]): 10.5% | Activity (SW-620 [27]): 42.6% | Activity (SW-620 [28]): 8.3% | Activity (SW-620 [29]): 40.7% | Activity (SW-620 [30]): 46.8% | Activity (SW-620 [31]): 46.9% | Activity (SW-620 [32]): 8.2% | Activity (SW-620 [33]): 4.9% | Activity (SW-620 [34]): 13.5% | Activity (SW-620 [35]): 12.7% | Activity (SW-620 [36]): 40.9% | Activity (SW-620 [37]): 43.9% | Activity (SW-620 [38]): 45.7% | Activity (SW-620 [39]): 43.4% | Activity (SW-620 [40]): 10.4% | Activity (SW-620 [41]): 7.1% | IC50 (HeLa): 27.5 µM | IC50 (MIA PaCa-2): 31.5 µM | IC50 (WI-38): 23.3 µM | Activity (SW-620 [20]): Dose-dependent effect | IC50 (SW-620 [20]): 6.4 µM | IC50 (MCF7): 26.2 µM | IC50 (SK-BR-3 [21]): 40.5 µM
